ChEMBL document CHEMBL4043283, “Discovery and Preclinical Development of IIIM-290, an Orally Active Potent Cyclin-Dependent Kinase Inhibitor” (J Med Chem, 2018)

Assays:
HL-60 = assay: Growth inhibition of human HL60 cells at 10 uM after 48 hrs by MTT assay relative to control; format: functional; settings: HL-60, 48 h, read-out: GI
In short: (§1)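 Single-concentration primary screen at 10 μM by MTT assay. Cells were NCI-sourced cancer lines grown in appropriate medium at 37 °C, 95% humidity, 5% CO2. Growth inhibition is expressed relative to control.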

MCF7 = assay: Growth inhibition of human MCF7 cells at 10 uM after 48 hrs by MTT assay relative to control; format: functional; settings: MCF7, 48 h, read-out: GI; in short: as §1
MIA PaCa-2 = assay: Growth inhibition of human MIAPaCa2 cells at 10 uM after 48 hrs by MTT assay relative to control; format: functional; settings: MIA PaCa-2, 48 h, read-out: GI; in short: as §1
PC-3 = assay: Growth inhibition of human PC3 cells at 10 uM after 48 hrs by MTT assay relative to control; format: functional; settings: PC-3, 48 h, read-out: GI; in short: as §1
Caco-2 = assay: Growth inhibition of human Caco2 cells at 10 uM after 48 hrs by MTT assay relative to control; format: functional; settings: Caco-2, 48 h, read-out: GI; in short: as §1
[1] = target: CDK2/Cyclin A2 (Homo sapiens) (UniProt P24941+P20248); assay: Inhibition of CDK2/cyclin A (unknown origin) at 0.5 uM using histone H1 as substrate after 30 mins in presence of [33P]-gamma-ATP by filter binding assay relative to control; format: protein-complex assay
[2] = target: CDK9/cyclin T1 (Homo sapiens) (UniProt O60563+P50750); assay: Inhibition of CDK9/cyclin T1 (unknown origin) at 0.5 uM using YSPTSPSYSPTSPSYSPTSPKKK as substrate after 30 mins in presence of [33P]-gamma-ATP by filter binding assay relative to control; format: protein-complex assay

inhibition [1]	inhibition [2]	Structure (SMILES)	inhibition of growth at 10 µM (HL-60)	inhibition of growth at 10 µM (MCF7)	inhibition of growth at 10 µM (MIA PaCa-2)	inhibition of growth at 10 µM (PC-3)	inhibition of growth at 10 µM (Caco-2)
0%	0%	Cc1oc2c([C@H]3CCN(C)C[C@H]3O)c(O)cc(O)c2c(=O)c1C(O)c1c(Cl)cccc1Cl (some centres undefined)	14%	33%	0%	0%	24%
0%	5%	Cc1cc(=O)c2c(O)cc(OCc3ccc([N+](=O)[O-])cc3)c([C@H]3CCN(C)C[C@H]3O)c2o1	14%	39%	12%	23%	14%
10%	0%	Cc1cc(=O)c2c(O)cc(OCc3ccccc3)c([C@H]3CCN(C)C[C@H]3O)c2o1	24%	1%	14%	41%	18%
0%	4%	CCN(CC)Cc1c(O)c([C@H]2CCN(C)C[C@H]2O)c2oc(C)cc(=O)c2c1O	47%	24%	27%	2%	17%
6%	8%	Cc1oc2c([C@H]3CCN(C)C[C@H]3O)c(O)cc(O)c2c(=O)c1C(O)c1ccc([N+](=O)[O-])cc1 (some centres undefined)	0%	4%	2%	24%	5%
0%	0%	Cc1oc2c([C@H]3CCN(C)C[C@H]3O)c(O)cc(O)c2c(=O)c1C(O)c1cccc(Cl)c1Cl (some centres undefined)	12%	7%	2%	20%	3%
10%	5%	Cc1cc(=O)c2c(O)c(CN3CCC(N4CCCCC4)CC3)c(O)c([C@H]3CCN(C)C[C@H]3O)c2o1	34%	25%	23%	17%	31%
0%	6%	Cc1cc(=O)c2c(O)c(CN3CCC(c4ccccc4)CC3)c(O)c([C@H]3CCN(C)C[C@H]3O)c2o1	26%	23%	16%	22%	21%
5%	0%	CCOC(=O)N1CCN(Cc2c(O)c([C@H]3CCN(C)C[C@H]3O)c3oc(C)cc(=O)c3c2O)CC1	16%	31%	4%	1%	18%
10%	10%	Cc1cc(=O)c2c(O)c(CN3CCCCC3)c(O)c([C@H]3CCN(C)C[C@H]3O)c2o1	32%	15%	14%	14%	22%
2%	2%	Cc1oc2c([C@H]3CCN(C)C[C@H]3O)c(O)cc(O)c2c(=O)c1C(O)c1ccc(F)c(Br)c1 (some centres undefined)	25%	14%	9%	72%	6%
7%	5%	Cc1cc(=O)c2c(O)c(CN3CCCC3)c(O)c([C@H]3CCN(C)C[C@H]3O)c2o1	38%	12%	28%	10%	22%
